Measured values from ChEMBL document CHEMBL4715736, “Identification of anticancer agents based on the thieno[2,3-b]pyridine and 1H-pyrazole molecular scaffolds” (2016).

What was measured:
Assay type in all cases: functional
[1] = system: CCRF-CEM; assay: Growth inhibition of human CCRF-CEM cells assessed as cell growth at 0.01 uM incubated for 48 hrs by sulforhodamine B assay relative to control; conditions: read-out: Activity
In short: (§1)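 NCI Developmental Therapeutics Program NCI60 panel. Compounds that were active in the 10 µM one-dose screen went on to dose–response testing. Growth at each concentration is expressed relative to untreated control (100%). GI50 (concentration giving 50% of maximal inhibition of proliferation) and TGI (concentration giving total growth inhibition) were derived from the curves.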

[2] = system: HOP-62; assay: Growth inhibition of human HOP-62 cells assessed as cell growth at 0.01 uM incubated for 48 hrs by sulforhodamine B assay relative to control; conditions: read-out: Activity
[3] = system: NCI-H522; assay: Growth inhibition of human NCI-H522 cells assessed as cell growth at 0.01 uM incubated for 48 hrs by sulforhodamine B assay relative to control; conditions: read-out: Activity
[4] = system: LOX IMVI; assay: Growth inhibition of human LOX IMVI cells assessed as cell growth at 0.01 uM incubated for 48 hrs by sulforhodamine B assay relative to control; conditions: read-out: Activity
[5] = system: MDA-MB-435; assay: Growth inhibition of human MDA-MB-435 cells assessed as cell growth at 0.01 uM incubated for 48 hrs by sulforhodamine B assay relative to control; conditions: read-out: Activity
[6] = system: UACC-257; assay: Growth inhibition of human UACC-257 cells assessed as cell growth at 0.01 uM incubated for 48 hrs by sulforhodamine B assay relative to control; conditions: read-out: Activity
[7] = system: IGROV-1; assay: Growth inhibition of human IGROV-1 cells assessed as cell growth at 0.01 uM incubated for 48 hrs by sulforhodamine B assay relative to control; conditions: read-out: Activity
[8] = system: RXF 393; assay: Growth inhibition of human RXF 393 cells assessed as cell growth at 0.01 uM incubated for 48 hrs by sulforhodamine B assay relative to control; conditions: read-out: Activity
[9] = system: UO-31; assay: Growth inhibition of human UO-31 cells assessed as cell growth at 0.01 uM incubated for 48 hrs by sulforhodamine B assay relative to control; conditions: read-out: Activity
[10] = system: BT-549; assay: Growth inhibition of human BT-549 cells assessed as cell growth at 0.01 uM incubated for 48 hrs by sulforhodamine B assay relative to control; conditions: read-out: Activity
[11] = system: CCRF-CEM; assay: Growth inhibition of human CCRF-CEM cells assessed as cell growth at 0.1 uM incubated for 48 hrs by sulforhodamine B assay relative to control; conditions: read-out: Activity; in short: as §1
[12] = system: SW-620; assay: Growth inhibition of human SW-620 cells assessed as cell growth at 0.1 uM incubated for 48 hrs by sulforhodamine B assay relative to control; conditions: read-out: Activity
[13] = system: SNB-75; assay: Growth inhibition of human SNB-75 cells assessed as cell growth at 0.1 uM incubated for 48 hrs by sulforhodamine B assay relative to control; conditions: read-out: Activity
[14] = system: TK-10; assay: Growth inhibition of human TK-10 cells assessed as cell growth at 0.1 uM incubated for 48 hrs by sulforhodamine B assay relative to control; conditions: read-out: Activity
[15] = system: UO-31; assay: Growth inhibition of human UO-31 cells assessed as cell growth at 0.1 uM incubated for 48 hrs by sulforhodamine B assay relative to control; conditions: read-out: Activity
[16] = system: T47D; assay: Growth inhibition of human T47D cells assessed as cell growth at 0.1 uM incubated for 48 hrs by sulforhodamine B assay relative to control; conditions: read-out: Activity
[17] = system: NCI-H226; assay: Growth inhibition of human NCI-H226 cells assessed as cell growth at 1 uM incubated for 48 hrs by sulforhodamine B assay relative to control; conditions: read-out: Activity
[18] = system: LOX IMVI; assay: Growth inhibition of human LOX IMVI cells assessed as cell growth at 1 uM incubated for 48 hrs by sulforhodamine B assay relative to control; conditions: read-out: Activity
[19] = system: SK-MEL-28; assay: Growth inhibition of human SK-MEL-28 cells assessed as cell growth at 1 uM incubated for 48 hrs by sulforhodamine B assay relative to control; conditions: read-out: Activity
[20] = system: IGROV-1; assay: Growth inhibition of human IGROV-1 cells assessed as cell growth at 1 uM incubated for 48 hrs by sulforhodamine B assay relative to control; conditions: read-out: Activity
[21] = system: MCF7; assay: Growth inhibition of human MCF7 cells assessed as cell growth at 1 uM incubated for 48 hrs by sulforhodamine B assay relative to control; conditions: read-out: Activity
[22] = system: MOLT-4; assay: Growth inhibition of human MOLT-4 cells assessed as cell growth at 100 uM incubated for 48 hrs by sulforhodamine B assay relative to control; conditions: read-out: Activity
[23] = system: NCI-H460; assay: Growth inhibition of human NCI-H460 cells assessed as cell growth at 100 uM incubated for 48 hrs by sulforhodamine B assay relative to control; conditions: read-out: Activity
[24] = system: HCT-15; assay: Growth inhibition of human HCT-15 cells assessed as cell growth at 100 uM incubated for 48 hrs by sulforhodamine B assay relative to control; conditions: read-out: Activity
[25] = system: HT-29; assay: Growth inhibition of human HT-29 cells assessed as cell growth at 100 uM incubated for 48 hrs by sulforhodamine B assay relative to control; conditions: read-out: Activity
[26] = system: SNB-75; assay: Growth inhibition of human SNB-75 cells assessed as cell growth at 100 uM incubated for 48 hrs by sulforhodamine B assay relative to control; conditions: read-out: Activity
[27] = system: 786-0; assay: Growth inhibition of human 786-0 cells assessed as cell growth at 100 uM incubated for 48 hrs by sulforhodamine B assay relative to control; conditions: read-out: Activity
[28] = system: ACHN; assay: Growth inhibition of human ACHN cells assessed as cell growth at 100 uM incubated for 48 hrs by sulforhodamine B assay relative to control; conditions: read-out: Activity
[29] = system: K562; assay: Growth inhibition of human K562 cells incubated for 48 hrs by sulforhodamine B assay
In short: (§2)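 NCI60 panel at the NCI Developmental Therapeutics Program. Only compounds active in the 10 µM screen went to dose-response testing. GI50, the concentration giving 50% of maximal inhibition of proliferation, and TGI, the concentration giving total growth inhibition, were derived from the dose-response curves.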

[30] = system: Malme-3M; assay: Growth inhibition of human Malme-3M cells incubated for 48 hrs by sulforhodamine B assay; in short: as §2
[31] = system: NCI/ADR-RES; assay: Growth inhibition of human NCI/ADR-RES cells incubated for 48 hrs by sulforhodamine B assay; conditions: for CC50: read-out: LC50 (the source's name); in short: as §2
[32] = system: RXF 393; assay: Growth inhibition of human RXF 393 cells incubated for 48 hrs by sulforhodamine B assay; conditions: for CC50: read-out: LC50 (the source's name)
In short: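 NCI DTP 60-line human tumour panel. Dose-response curves were run only for ligands active in the initial 10 µM screen. GI50 (concentration giving 50% of maximal inhibition of proliferation) and TGI (concentration giving total growth inhibition) were derived from these curves.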

[33] = system: MCF7; assay: Growth inhibition of human MCF7 cells incubated for 48 hrs by sulforhodamine B assay; conditions: for CC50: read-out: LC50 (the source's name); in short: as §2
[34] = system: UACC-62; assay: Growth inhibition of human UACC-62 cells assessed as cell growth at 0.01 uM incubated for 48 hrs by sulforhodamine B assay relative to control; conditions: read-out: Activity
[35] = system: PC-3; assay: Growth inhibition of human PC-3 cells assessed as cell growth at 100 uM incubated for 48 hrs by sulforhodamine B assay relative to control; conditions: read-out: Activity

## CCc1ccccc1NC(=O)c1sc2nc3c(cc2c1N)C(=O)CCC3
[1]
  growth at 0.01 µM: 96%
[2]
  growth at 0.01 µM: 91%
[3]
  growth at 0.01 µM: 106%
[4]
  growth at 0.01 µM: 97%
[5]
  growth at 0.01 µM: 92%
[6]
  growth at 0.01 µM: 93%
[7]
  growth at 0.01 µM: 108%
[8]
  growth at 0.01 µM: 94%
[9]
  growth at 0.01 µM: 90%
[10]
  growth at 0.01 µM: 104%
[11]
  growth at 0.1 µM: 89%
[12]
  growth at 0.1 µM: 83%
[13]
  growth at 0.1 µM: 73%
[14]
  growth at 0.1 µM: 97%
[15]
  growth at 0.1 µM: 85%
[16]
  growth at 0.1 µM: 102%
[17]
  growth at 1 µM: 63%
[18]
  growth at 1 µM: 39%
[19]
  growth at 1 µM: 49%
[20]
  growth at 1 µM: 62%
[21]
  growth at 1 µM: 17%
[22]
  growth at 100 µM: 31%
[23]
  growth at 100 µM: 3%
[24]
  growth at 100 µM: 19%
[25]
  growth at 100 µM: -7%
[26]
  growth at 100 µM: -19%
[27]
  growth at 100 µM: -17%
[28]
  growth at 100 µM: 10%
[29]
  GI50: 0.203 µM
  LC50 (concentration killing 50% of cells): > 100 µM
  TGI: > 100 µM
[30]
  GI50: 26.2 µM
  LC50: > 100 µM
  TGI: ≥ 100 µM
[31]
  GI50: 0.367 µM
  TGI: 39.2 µM
  CC50: > 100 µM
[32]
  GI50: 0.163 µM
  TGI: 0.777 µM
  CC50: > 100 µM
[33]
  GI50: 0.312 µM
  TGI: > 100 µM
  CC50: > 100 µM

## CCc1cccc(C)c1NC(=O)c1sc2nc3c(cc2c1N)C(=O)CCC3
[1]
  growth at 0.01 µM: 97%
[2]
  growth at 0.01 µM: 94%
[4]
  growth at 0.01 µM: 95%
[5]
  growth at 0.01 µM: 92%
[6]
  growth at 0.01 µM: 93%
[34]
  growth at 0.01 µM: 96%
[7]
  growth at 0.01 µM: 101%
[8]
  growth at 0.01 µM: 84%
[9]
  growth at 0.01 µM: 86%
[11]
  growth at 0.1 µM: 90%
[12]
  growth at 0.1 µM: 91%
[13]
  growth at 0.1 µM: 75%
[15]
  growth at 0.1 µM: 82%
[16]
  growth at 0.1 µM: 91%
[17]
  growth at 1 µM: 67%
[18]
  growth at 1 µM: 43%
[19]
  growth at 1 µM: 48%
[20]
  growth at 1 µM: 59%
[21]
  growth at 1 µM: 18%
[22]
  growth at 100 µM: -9%
[23]
  growth at 100 µM: -33%
[24]
  growth at 100 µM: 7%
[26]
  growth at 100 µM: 29%
[27]
  growth at 100 µM: 11%
[28]
  growth at 100 µM: 5%
[35]
  growth at 100 µM: 18%
[29]
  GI50: 0.341 µM
  LC50 (concentration killing 50% of cells): ≥ 100 µM
  TGI: 15.8 µM
[30]
  LC50: > 100 µM
  TGI: 97.2 µM
[31]
  GI50: 0.558 µM
  CC50: > 100 µM
[32]
  GI50: 0.202 µM
  CC50: > 100 µM
[33]
  GI50: 0.36 µM
  TGI: ≥ 100 µM
  CC50: > 100 µM
